Hits are enriched below; roughly 3.5% of the tested compounds scored in any of these assays.
PGC1a acetyl inh: inhibitors of PGC1a acetylation signal, primary screen, cell-based, U2OS, AlphaScreen, inhibitor mode; AlphaScreen anti-acetyl-lysine; with virally co-expressed GCN5 acetyltransferase; 0.17% of 350,000 active; AID 651687, 2012; inhibition, % at 15.6 µM;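 active = every replicate shows inhibition of at least 40%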;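 note: 0% = neutral control wells and 100% = positive control wells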
Cneo AK release: Cryptococcus neoformans cell lysis inducers, primary screen, AK release luminescence, single concentration; C. neoformans lysis, adenylate kinase release luminescence, 4 h; normalised: neutral wells 0, clomiphene wells 100; lysis activity, % at 15 µM; 0.2% of 360,000 active;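 active = mean lysis activity across replicates of at least 80%, whatever share of replicates individually reach that level; inactive = mean lysis activity below 80%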
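Material – Cryptococcus neoformans yeast cells · Quantity – 5 × 10^6 yeast cells/mL · Buffer or medium – YPD medium · Compound – single dose · Timing – 4 h static compound exposure, 37 °C, read 1 h post-reagent · Signal – adenylate kinase release luminescence · Read-out basis – lysis from increased AK signal · Benchmarks – Clomiphene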
rRNA inh HTS: reduced GFP signal of wild-type E. coli, primary screen, bacterial rRNA inhibitor project, GFP/RFP fluorescence, OD600, single point; E. coli WT GFP vs humanized-ribosome RFP mutants, 24 h; active compounds read low; DMSO median 0, no signal -100; GFP signal change (wild-type ribosome), % (concentration not given with the values); 1.6% of 350,000 active; AID 720706, 2013;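 active = significant combined selectivity score with lowered wild-type GFP, culture density cut under 30%, mutant RFP and density less affected; inactive = any of these conditions unmet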
FGF22 binding-1: binders of human FGF22 protein, primary screen, FGF22 synaptogenesis inhibitor project, biophysical, thermal shift, single point. Fibroblast growth factor 22 (Homo sapiens), Q9HCT0. recombinant FGF22 thermal shift, SYPRO orange fluorescence; percent of sucrose octasulfate shift, DMSO zero. activity (Tm shift, normalised), % at 9.99 µM. 1.5% of 340,000 active. AID 651658, 2012;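 active = mean Tm shift, scaled 0 neutral to 100 positive control, at about 1.3% or above, every replicate too, limit read from the data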
HIV Env fusion: inhibitors of HIV-1 Env-driven cell-cell fusion, primary screen, HeLa-JRFL effector, CEM21 target cells, luciferase; inhibition, % at 12.3 µM; 1.1% of 360,000 active; AID 651610, 2012;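 active = mean replicate inhibition score of at least 50 and every replicate individually at or above 50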;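 note: 0% = plate neutral controls and 100% = maraviroc near 300 nM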
ERAP1 HTS inh: human ERAP1 aminopeptidase inhibitors, primary screen, biochemical, single point, plate reader; 0.15% of 340,000 active; inhibition, % at 10.7 µM; AID 652197, 2013; recombinant ERAP1, Leu-AMC fluorescence, 60 min;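 active = mean replicate inhibition of at least 30%, or all replicates individually reaching that 30% level; inactive = mean below 30% and not every replicate reaching it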;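 note: 0% = neutral control wells and 100% = L-leucinethiol positive control wells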
Target sequence (Q9NZ08 whole entry, looked up): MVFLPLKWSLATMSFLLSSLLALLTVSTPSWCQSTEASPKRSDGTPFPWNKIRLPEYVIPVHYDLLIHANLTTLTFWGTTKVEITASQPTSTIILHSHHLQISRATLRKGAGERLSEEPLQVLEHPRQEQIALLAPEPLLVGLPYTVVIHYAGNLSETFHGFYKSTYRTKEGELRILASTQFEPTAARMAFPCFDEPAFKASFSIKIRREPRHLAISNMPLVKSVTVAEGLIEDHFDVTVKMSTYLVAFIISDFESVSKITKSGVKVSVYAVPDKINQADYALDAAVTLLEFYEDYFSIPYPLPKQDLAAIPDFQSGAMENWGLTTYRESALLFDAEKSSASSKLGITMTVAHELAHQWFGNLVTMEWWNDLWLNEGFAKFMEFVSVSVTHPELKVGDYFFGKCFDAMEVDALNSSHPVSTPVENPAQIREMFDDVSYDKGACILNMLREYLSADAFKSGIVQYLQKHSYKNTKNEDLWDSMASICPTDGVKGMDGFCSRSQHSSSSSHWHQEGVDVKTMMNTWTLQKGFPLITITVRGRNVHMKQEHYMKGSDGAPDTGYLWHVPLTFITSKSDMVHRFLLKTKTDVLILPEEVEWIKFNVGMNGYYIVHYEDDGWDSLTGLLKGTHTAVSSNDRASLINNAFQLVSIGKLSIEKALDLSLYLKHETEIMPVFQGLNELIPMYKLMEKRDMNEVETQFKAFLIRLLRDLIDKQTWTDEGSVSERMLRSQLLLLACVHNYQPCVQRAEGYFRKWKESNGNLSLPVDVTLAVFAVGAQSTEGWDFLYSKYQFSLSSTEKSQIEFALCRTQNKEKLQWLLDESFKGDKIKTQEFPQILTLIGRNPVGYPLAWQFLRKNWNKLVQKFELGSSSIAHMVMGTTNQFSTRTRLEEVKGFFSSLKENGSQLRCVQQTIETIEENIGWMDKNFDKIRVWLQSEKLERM
FGF22 binding-2: binders of human FGF22 protein, dose response, FGF22 synaptogenesis inhibitor project, biophysical, thermal shift, cherry-pick retest; shares compounds with FGF22 binding-1; 2% of 1,000 active; recombinant FGF22 thermal shift, SYPRO orange fluorescence; AID 720646, 2013; thermal shift activity, °C (ΔTm) at 38 µM;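 active = fitted rise in melting shift crosses a set limit at or below the top valid dose tested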
FGF22 TSA: binders of human FGF22 protein, dose response, FGF22 synaptogenesis inhibitor project, biophysical, thermal shift, dry powder; Tm shift (activity), % at 38 µM; shares compounds with FGF22 binding-1; Thermal shift assay, SYPRO orange, melting temperature shift; AID 743017, 2013; 50 tested, under 10 active;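 active = compounds whose fitted dose curve of melting temperature shift rises past a set threshold within the tested doses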
SYPRO no-protein: compound-only thermal shift signal without protein, dose response, artefact control for FGF22 binder project, biochemical, cherry-picked samples, RT-PCR instrument; shares compounds with FGF22 binding-1; compound-only SYPRO orange thermal shift counter-screen, no protein; AC50, µM (titrated, usually from 38 µM); 2% of 1,000 active;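 active = rising signal whose fitted curve reaches the 0.54 level within the top valid dose, showing a melting point, actives reach about 13 µM in these data; inactive = the rest, including activity in the opposite direction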; note: value is where the raw curve crosses a fixed level and not half-maximal
* marks the source's active call; other numbers are inactive results; i = inactive; . = no result given; [ ] = dose if it differs, or a comment.

SMILES | PGC1a acetyl inh | Cneo AK release | rRNA inh HTS | FGF22 binding-1 | HIV Env fusion | ERAP1 HTS inh | FGF22 binding-2 | SYPRO no-protein | others
Cc1ccc(CNC(=O)COC(=O)Cn2nc(C)c([N+](=O)[O-])c2C)cc1 | 2 | 0 | 9 | 0 | -5 | -1 | . | .
CO[C@H]1CN(C)C(=O)c2cc(NC(=O)NC(C)C)ccc2OC[C@H](C)N(C(=O)NC(C)C)C[C@H]1C | . | 3 | 1 | 0 | -15[16.7 µM] | 1 | . | .
COCC(=O)N(C)C[C@@H]1Oc2cc(C#C[C@H](C)O)ccc2S(=O)(=O)N([C@@H](C)CO)C[C@H]1C | -13 | -13 | 3 | 36* | -18[16.7 µM] | -1 | 0.021[42 µM] | i
Cn1cc([N+](=O)[O-])c(C(=O)Nc2ccc3nc(-c4ccccc4)[nH]c3c2)n1 | -11 | -3 | 5 | 15* | . | 2 | 0.22 | i
O=C(CNC(=O)c1ccc(S(=O)(=O)N2CCCC2)cc1)N/N=C/c1ccc(F)cc1 | . | . | 10 | 1.4* | 0 | 0 | -0.03 | i
COc1ccc(Cc2c[nH]c(=O)[nH]c2=O)cc1 | -37 | 0 | . | . | -9 | . | . | .
CCCn1c(CCC(=O)O)nc2cc(S(=O)(=O)N3CCCC3)ccc21 | 5 | 3 | 3 | 30* | 4 | 1 | 0.088 | i
O=C(Nc1nccs1)C1CC(=O)N(c2ccc(F)cc2)C1 (stereo unspecified) | . | . | 6 | 1.4* | -5 | 1 | -0.036 | i | FGF22 TSA=0
O=S(=O)(NC[C@H]1N[C@H](CO)[C@H]1c1ccccc1)c1ccccc1 | -7 | 0 | 2 | 2.4* | . | 0 | 0.14 | i
C[C@H](CO)N1C[C@H](C)[C@@H](CN(C)C(=O)NC2CCCCC2)Oc2ccc(NC(=O)Nc3ccc(C(F)(F)F)cc3)cc2C1=O | 3 | 10 | -1 | 0 | -20 | 2 | . | .
O=C(COc1cccc(Cl)c1)NCC(c1cccs1)N1CCOCC1 (stereo unspecified) | . | 0 | -3 | 1.6* | . | 2 | -0.063 | i
C[C@H]1CN([C@@H](C)CO)C(=O)c2cc(NC(=O)Cc3ccccc3)ccc2O[C@H]1CN(C)Cc1ccc2c(c1)OCO2 | 1 | 6 | 2 | 3.0* | -17[16.7 µM] | 0 | 0.23 | i
C[C@@H]1CN([C@@H](C)CO)C(=O)c2cc(NC(=O)Cc3cn(C)c4ccccc34)ccc2O[C@H]1CN(C)S(C)(=O)=O | 12 | 4 | 0 | 2.6* | 10[16.7 µM] | -1 | 0.11[42 µM] | i
CN1CCC(N(C)C(=O)CNC(=O)c2ccc(C(C)(C)C)cc2)CC1 | 10 | -3 | 10 | 0 | 7 | -3 | . | .
C=CCCN(C(CC(C)C)C(=O)OC)S(=O)(=O)c1cc(Br)ccc1Br (stereo unspecified) | . | 3 | 9 | 0 | 24 | -1 | . | .
COc1ccc(N=NC2C(=O)N(c3ccccc3)N=C2C)cc1 (stereo unspecified) | . | . | 14 | 1.6* | -6 | -2 | -0.059 | i
CC(=O)N(C)C[C@H]1Oc2ccc(NC(=O)NC(C)C)cc2C(=O)N(C)C[C@@H]1C | . | . | 2 | . | . | . | . | .
Cn1ncc2c(Nc3ccc(O)cc3)nc(Cl)nc21 | . | 2 | -2 | 26* | -14 | 3 | -0.002 | i
CC1CN(S(=O)(=O)c2cccc(C(=O)N(C)C3CCN(C)CC3)c2)CC(C)O1 (stereo unspecified) | -2 | 1 | . | 0 | . | -1 | . | .
CCOC(=O)C1CCN(S(=O)(=O)c2ccc(CC)cc2)CC1 | . | . | . | . | -4 | . | . | .
COCCCNC(=O)c1ccc(C2SCC(=O)N2Cc2ccco2)cc1 (stereo unspecified) | . | . | 5 | 0 | -12 | 1 | . | .
Cn1nccc1C(=O)Nc1sc2c(c1C#N)CCCC2 | . | -4 | 2 | 0 | . | -1 | . | .
COc1ccccc1-c1cccc(-c2nc(C(=O)Nc3nccs3)cc3c2[C@H](CCO)N(C(=O)CC2CC2)C3)c1 | 11 | . | 2 | 0 | 22[16.7 µM] | -1 | . | .
COc1ccc(NC(=O)N(C)C[C@@H]2Oc3ccc(NS(C)(=O)=O)cc3CC(=O)N([C@@H](C)CO)C[C@H]2C)cc1 | 2 | -2 | 6 | 16* | 28[16.7 µM] | 0 | 0.14[42 µM] | i
N/C(=N\OCC(=O)Nc1ccc(F)c(Cl)c1)c1ccccc1 | . | 1 | . | 1.6* | . | 4 | 0.33 | i
SMILES | PGC1a acetyl inh | Cneo AK release | rRNA inh HTS | FGF22 binding-1 | HIV Env fusion | ERAP1 HTS inh | FGF22 binding-2 | SYPRO no-protein | others
C[C@@H]1CN([C@@H](C)CO)S(=O)(=O)c2ccc(C3=CCCC3)cc2O[C@@H]1CN(C)C(=O)C1CCCCC1 | 10 | 3 | -1 | 1.5* | 13[16.7 µM] | 1 | -0.032 | i
CC(C)NC(=O)N[C@H]1CC[C@@H](CC(=O)O)O[C@@H]1CO | 3 | 2 | 2 | 1.5* | -3[16.7 µM] | 1 | 0.097[42 µM] | i
COC(=O)c1cccc(S(=O)(=O)N(Cc2ccco2)Cc2cc3cc(OC)c(OC)cc3[nH]c2=O)c1 | -5 | 2 | . | . | -4 | . | . | .
O=C(COC(=O)c1ccc(O)cc1)NCc1ccc2c(c1)OCO2 | -11 | 0 | -11 | 1 | -2 | 3 | . | .
CC(=O)Nc1nnc(S(=O)(=O)N2CCN(c3ccc(Cl)cc3[N+](=O)[O-])CC2)s1 | -4 | 0 | 5 | 0 | -1 | 5 | . | .
Brc1ccccc1/C=N/Nc1ccccn1 | 5 | 1 | 0 | 2.2* | -35 | -4 | 0.2 | i
CCCCNC(=O)C1(C)CCCCN1C(=O)c1c(F)ccc(C)c1F (stereo unspecified) | 2 | -1 | 3 | 1.7* | -19 | -2 | 0.19 | i
Cc1cc(C)n(-c2ccc(C(=O)Nc3ccc(S(=O)(=O)N(C)C)cc3)cc2)n1 | . | . | -11 | 1.5* | . | -1 | -0.24 | i
COc1ccc(CN(C)C[C@H]2Oc3ccc(NC(=O)Cc4ccccc4)cc3C(=O)N([C@@H](C)CO)C[C@H]2C)cc1 | 1 | 1 | -3 | 8.9* | -6[16.7 µM] | 1 | 0.064 | i

Compound activity from PubChem.
